In brackets after ≈: the same amount, converted by molar mass.
Key:
[1] = tested on: Candida albicans; test: Antimicrobial activity against Candida albicans SC5314 after 24 hrs by serial dilution method; assay type: functional; settings: SC5314, 24 h
Procedure, shortened: (§1)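 Broth serial dilution MIC in 96-well plates following NCCLS/CLSI methods. Compounds were dissolved in DMSO and serially diluted in growth medium, with incubation at 35 °C. […] C. parapsilosis 22019 served as the quality-control strain in each assay.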

[2] = tested on: Cryptococcus neoformans; test: Antimicrobial activity against Cryptococcus neoformans 32609 after 72 hrs by serial dilution method; assay type: functional; settings: Cryptococcus neoformans, 32609, 72 h; procedure, shortened: as §1
[3] = tested on: Candida albicans; test: Antimicrobial activity against fluconazole-resistant Candida albicans J18 after 24 hrs by serial dilution method; assay type: functional; settings: J18, 24 h
Procedure, shortened: (§2)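 Broth serial-dilution MIC in 96-well plates following NCCLS guidance. Compounds were dissolved in DMSO and serially diluted in growth medium. Clinical isolates came from a hospital collection. […] C. parapsilosis ATCC 22019 served as the quality-control strain in each assay.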

[4] = tested on: Cryptococcus neoformans; test: Ratio of ravuconazole MIC to compound MIC for Cryptococcus neoformans 32609 after 72 hrs by serial dilution method; assay type: functional
[5] = tested on: Nakaseomyces glabratus; test: Ratio of ravuconazole MIC to compound MIC for Candida glabrata 537 after 24 hrs by serial dilution method; assay type: functional
[6] = tested on: Aspergillus fumigatus; test: Antimicrobial activity against Aspergillus fumigatus 7544 after 48 hrs by serial dilution method; assay type: functional; settings: Aspergillus fumigatus, 7544, 48 h; procedure, shortened: as §1
[7] = tested on: Candida albicans; test: Ratio of fluconazole MIC to compound MIC for fluconazole-resistant Candida albicans 103 after 24 hrs by serial dilution method; assay type: functional
[8] = tested on: Nakaseomyces glabratus; test: Antimicrobial activity against Candida glabrata 537 after 24 hrs by serial dilution method; assay type: functional; settings: Nakaseomyces glabratus, 537, 24 h; procedure, shortened: as §1
[9] = tested on: Candida albicans; test: Antimicrobial activity against fluconazole-resistant Candida albicans 100 after 24 hrs by serial dilution method; assay type: functional; settings: Candida albicans, 100, 24 h; procedure, shortened: as §2
[10] = tested on: Nakaseomyces glabratus; test: Ratio of voriconazole MIC to compound MIC for Candida glabrata 537 after 24 hrs by serial dilution method; assay type: functional
[11] = tested on: Candida albicans; test: Antimicrobial activity against fluconazole-resistant Candida albicans J38 after 24 hrs by serial dilution method; assay type: functional; settings: J38, 24 h; procedure, shortened: as §2
[12] = tested on: Candida albicans; test: Ratio of fluconazole MIC to compound MIC for fluconazole-resistant Candida albicans J18 after 24 hrs by serial dilution method; assay type: functional
[13] = tested on: Candida parapsilosis; test: Ratio of ravuconazole MIC to compound MIC for Candida parapsilosis 22019 after 24 hrs by serial dilution method; assay type: functional
[14] = tested on: Candida albicans; test: Antimicrobial activity against Candida albicans Y0109 after 24 hrs by serial dilution method; assay type: functional; settings: Y0109, 24 h; procedure, shortened: as §1
[15] = tested on: Cryptococcus neoformans; test: Ratio of voriconazole MIC to compound MIC for Cryptococcus neoformans 32609 after 72 hrs by serial dilution method; assay type: functional
[16] = tested on: Candida albicans; test: Antimicrobial activity against fluconazole-resistant Candida albicans J28 after 24 hrs by serial dilution method; assay type: functional; settings: J28, 24 h; procedure, shortened: as §2
[17] = tested on: Candida parapsilosis; test: Antimicrobial activity against Candida parapsilosis 22019 after 24 hrs by serial dilution method; assay type: functional; settings: Lodderomyces parapsilosis, 22019, 24 h; procedure, shortened: as §1
[18] = tested on: Candida albicans; test: Antimicrobial activity against fluconazole-resistant Candida albicans 103 after 24 hrs by serial dilution method; assay type: functional; settings: Candida albicans, 103, 24 h; procedure, shortened: as §2
[19] = tested on: Candida albicans; test: Ratio of fluconazole MIC to compound MIC for fluconazole-resistant Candida albicans 100 after 24 hrs by serial dilution method; assay type: functional
[20] = tested on: Candida parapsilosis; test: Ratio of voriconazole MIC to compound MIC for Candida parapsilosis 22019 after 24 hrs by serial dilution method; assay type: functional
[21] = Intrinsic clearance in Sprague-Dawley rat liver microsomes assessed per mg protein at 0.1 uM by LC/MS/MS analysis; assay type: ADME
Procedure, shortened: (§3)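 Male Sprague−Dawley rat liver microsomes (0.33 mg/mL protein) in 0.1 M Tris-HCl pH 7.4 with 5 mM MgCl₂ and 1 mM NADPH. Compound at a final 0.1 μM (0.01% DMSO, 0.005% BSA), incubated at 37 °C. Samples taken at 0, 7, 17, 30 and 60 min were quenched in methanol, and parent compound was measured by LC/MS/MS. t1/2 and Clint were then calculated.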

[22] = Oral bioavailability in Sprague-Dawley rat at 10 mg/kg; assay type: ADME, organism-based; settings: in vivo
Procedure, shortened: (§4)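 Male Sprague−Dawley rats (200−250 g), seven per group, dosed orally at 10 mg/kg or intravenously at 3 or 5 mg/kg in 5% DMSO + 5% Tween 80 in 90% saline. Serial retrobulbar blood samples were quantified by LC-MS. Parameters were derived from mean plasma concentrations by noncompartmental analysis. For the disulfate salt, values are based on the active free base measured.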

[23] = Tmax in Sprague-Dawley rat at 10 mg/kg, po; assay type: ADME, organism-based; parameters: dose 10 mg/kg, route oral; settings: in vivo; procedure, shortened: as §4
[24] = tested on: Candida albicans; test: Antimicrobial activity against Candida albicans SC5314 infected in ICR mouse assessed as mean survival days at 3.2 mg/kg, po qd for 5 days starting 2 hrs post infection (reference value: 5.2 +/- 2.35 days starting 2 hrs post infection); assay type: functional
[25] = Cmax in Sprague-Dawley rat at 10 mg/kg, po; assay type: ADME, organism-based; parameters: dose 10 mg/kg, route oral; settings: in vivo; procedure, shortened: as §4
[26] = Elimination half life in Sprague-Dawley rat liver microsomes at 0.1 uM by LC/MS/MS analysis; assay type: ADME; settings: read-out: beta t1/2; procedure, shortened: as §3
[27] = Half life in Sprague-Dawley rat at 10 mg/kg, po; assay type: ADME, organism-based; parameters: dose 10 mg/kg, route oral; settings: in vivo; procedure, shortened: as §4
[28] = Aqueous solubility of the compound in hydrochloric acid solution at pH 1.2; assay type: physicochemical
Procedure, shortened: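 Excess solid was stirred for 3 h in pH 1.2 hydrochloric acid or pH 7.4 phosphate buffer, then filtered through 0.45 μm. Absorbance at the UV maximum was compared with a methanol standard, C′ = A′C/A, with values reported in mg/mL. Determined at 30 °C; mean ± SD, n = 3.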

[29] = AUC (0 to infinity) in Sprague-Dawley rat at 10 mg/kg, po; assay type: ADME, organism-based; parameters: time infinity, dose 10 mg/kg, route oral; settings: plasma; procedure, shortened: as §4
[30] = tested on: Candida albicans; test: Antimicrobial activity against Candida albicans SC5314 infected in ICR mouse assessed as mean survival days at 1 mg/kg, po qd for 5 days starting 2 hrs post infection (reference value: 5.2 +/- 2.35 days starting 2 hrs post infection); assay type: functional
[31] = target: Voltage-gated inwardly rectifying potassium channel KCNH2 (Homo sapiens, UniProt Q12809); test: Inhibition of human ERG expressed in CHO cells by whole-cell patch clamp assay; assay type: cell-based
[32] = tested on: Candida albicans; test: Antimicrobial activity against Candida albicans SC5314 infected in ICR mouse assessed as mean survival days at 10 mg/kg, po qd for 5 days starting 2 hrs post infection (reference value: 5.2 +/- 2.35 days starting 2 hrs post infection); assay type: functional
[33] = tested on: Candida albicans; test: Antimicrobial activity against fluconazole-resistant Candida albicans 103 infected in ICR mouse assessed as mean survival days at 3.2 mg/kg, po qd for 5 days starting 2 hrs post infection (reference value: 1.5 +/- 0.53 days); assay type: functional
[34] = tested on: Candida albicans; test: Antimicrobial activity against fluconazole-resistant Candida albicans 103 infected in ICR mouse assessed as mean survival days at 1 mg/kg, po qd for 5 days starting 2 hrs post infection (reference value: 1.5 +/- 0.53 days); assay type: functional
[35] = tested on: Candida albicans; test: Antimicrobial activity against Candida albicans SC5314 infected in ICR mouse assessed as mean survival days at 0.32 mg/kg, po qd for 5 days starting 2 hrs post infection (reference value: 5.2 +/- 2.35 days starting 2 hrs post infection); assay type: functional
[36] = tested on: Candida albicans; test: Antimicrobial activity against fluconazole-resistant Candida albicans 103 infected in ICR mouse assessed as mean survival days at 10 mg/kg, po qd for 5 days starting 2 hrs post infection (reference value: 1.5 +/- 0.53 days); assay type: functional
[37] = AUC (0 to infinity) in Sprague-Dawley rat at 3 mg/kg, iv; assay type: ADME, organism-based; parameters: time infinity, dose 3 mg/kg, route intravenous; settings: plasma; procedure, shortened: as §4
[38] = Half life in Sprague-Dawley rat at 3 mg/kg, iv; assay type: ADME, organism-based; parameters: dose 3 mg/kg, route intravenous; settings: in vivo; procedure, shortened: as §4
[39] = Clearance in Sprague-Dawley rat at 3 mg/kg, iv; assay type: ADME, organism-based; parameters: dose 3 mg/kg, route intravenous; settings: in vivo; procedure, shortened: as §4
[40] = tested on: Candida albicans; test: Antimicrobial activity against fluconazole-resistant Candida albicans 103 infected in ICR mouse assessed as mean survival days at 0.32 mg/kg, po qd for 5 days starting 2 hrs post infection (reference value: 1.5 +/- 0.53 days); assay type: functional

Chain of Voltage-gated inwardly rectifying potassium channel KCNH2 (Q12809 whole entry): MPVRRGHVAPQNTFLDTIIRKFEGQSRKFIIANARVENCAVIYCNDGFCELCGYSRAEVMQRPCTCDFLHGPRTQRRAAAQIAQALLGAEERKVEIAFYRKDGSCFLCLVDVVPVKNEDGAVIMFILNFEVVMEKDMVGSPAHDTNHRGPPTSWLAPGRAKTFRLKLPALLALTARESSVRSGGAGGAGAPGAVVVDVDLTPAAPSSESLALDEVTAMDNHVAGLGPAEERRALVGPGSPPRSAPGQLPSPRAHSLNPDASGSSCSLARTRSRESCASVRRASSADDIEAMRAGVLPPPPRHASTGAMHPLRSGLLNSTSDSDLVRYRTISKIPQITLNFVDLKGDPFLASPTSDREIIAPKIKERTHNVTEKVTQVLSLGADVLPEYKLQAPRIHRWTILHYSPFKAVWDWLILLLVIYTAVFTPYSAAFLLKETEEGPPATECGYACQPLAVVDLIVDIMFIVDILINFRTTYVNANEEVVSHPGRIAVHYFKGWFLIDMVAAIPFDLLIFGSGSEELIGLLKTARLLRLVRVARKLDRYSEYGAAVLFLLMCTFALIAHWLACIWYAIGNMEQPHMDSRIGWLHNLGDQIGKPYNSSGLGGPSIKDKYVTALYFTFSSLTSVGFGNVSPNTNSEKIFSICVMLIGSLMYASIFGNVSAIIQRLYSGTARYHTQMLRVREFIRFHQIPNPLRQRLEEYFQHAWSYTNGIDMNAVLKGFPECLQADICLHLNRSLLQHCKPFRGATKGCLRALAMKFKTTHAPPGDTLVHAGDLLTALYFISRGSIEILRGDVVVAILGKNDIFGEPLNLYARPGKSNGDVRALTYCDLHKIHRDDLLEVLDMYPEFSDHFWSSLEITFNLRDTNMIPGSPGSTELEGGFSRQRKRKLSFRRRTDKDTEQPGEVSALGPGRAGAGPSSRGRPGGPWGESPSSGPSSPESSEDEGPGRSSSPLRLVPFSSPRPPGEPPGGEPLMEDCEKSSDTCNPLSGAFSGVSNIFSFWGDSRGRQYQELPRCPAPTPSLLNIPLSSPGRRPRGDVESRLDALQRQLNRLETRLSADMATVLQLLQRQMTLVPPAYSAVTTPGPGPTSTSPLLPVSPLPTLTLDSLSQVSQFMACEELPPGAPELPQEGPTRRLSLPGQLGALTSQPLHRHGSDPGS

## C[C@@H](N1CCn2cc(-c3ccccc3)nc2C1)[C@](O)(Cn1cncn1)c1ccc(F)cc1F
[1]
  MIC: 0.0625 µg/mL (≈ 0.139 µM)
[2]
  MIC: 0.0312 µg/mL (≈ 0.0694 µM)
[3]
  MIC: > 32 µg/mL
[4]
  Ratio: 2
[5]
  Ratio: 2
[6]
  MIC: 16 µg/mL (≈ 35.5 µM)
[7]
  Ratio: 16
[8]
  MIC: 0.0312 µg/mL (≈ 0.0694 µM)
[9]
  MIC: > 32 µg/mL
[10]
  Ratio: 2
[11]
  MIC: 0.125 µg/mL (≈ 0.277 µM)
[12]
  Ratio: 16
[13]
  Ratio: 2
[14]
  MIC: 0.0625 µg/mL (≈ 0.139 µM)
[15]
  Ratio: 2
[16]
  MIC: 0.5 µg/mL (≈ 1.11 µM)
[17]
  MIC: 0.0625 µg/mL (≈ 0.139 µM)
[18]
  MIC: > 32 µg/mL
[19]
  Ratio: 16
[20]
  Ratio: 2

## C[C@@H](N1CCn2nc(-c3ccc(C#N)nc3)nc2C1)[C@](O)(Cn1cncn1)c1ccc(F)cc1F
[21]
  microsomal CLint at 0.1 µM: 5 µL/min/mg
[22]
  bioavailability: 105%
[1]
  MIC: 0.0156 µg/mL (≈ 0.0327 µM)
[2]
  MIC: 0.0078 µg/mL (≈ 0.0163 µM)
[23]
  Tmax: 1.75 h
[3]
  MIC: > 16 µg/mL
[24]
  Survival: 14.1 days
[6]
  MIC: 1 µg/mL (≈ 2.09 µM)
[25]
  Cmax: 1420 ng/mL
[8]
  MIC: 0.0078 µg/mL (≈ 0.0163 µM)
[26]
  half-life at 0.1 µM: 7.17 h
[9]
  MIC: 8 µg/mL (≈ 16.8 µM)
[11]
  MIC: ≤ 0.0312 µg/mL
[27]
  half-life: 3.63 h
[14]
  MIC: 0.0156 µg/mL (≈ 0.0327 µM)
[28]
  solubility: 44 µg/mL (≈ 92.2 µM)
[29]
  AUC(0-inf): 7910 ng·h/mL
[30]
  Survival: 12.3 days
[31]
  IC50: > 40 µM
[32]
  Survival: 18.1 days
[16]
  MIC: 0.0625 µg/mL (≈ 0.131 µM)
[33]
  Survival: 3.6 days
[17]
  MIC: 0.0156 µg/mL (≈ 0.0327 µM)
[34]
  Survival: 2 days
[35]
  Survival: 8 days
[36]
  Survival: 8.3 days
[18]
  MIC: > 16 µg/mL
[37]
  AUC(0-inf): 2240 ng·h/mL
[38]
  half-life: 1.2 h
[39]
  clearance: 22.7 mL/min/kg
[40]
  Survival: 1.7 days
